Data reported in ChEMBL document CHEMBL1124567, “2,4-Diamino-5-benzylpyrimidines and analogues as antibacterial agents. 11. Quinolylmethyl analogues with basic substituents conveying specificity” (J Med Chem, 1989).
In brackets after ≈: the same amount, converted by molar mass.

Assays:
[1] = Dissociation constant of compound at 25 degree C; assay type: physicochemical
[2] = test system: Pasteurella multocida; experiment: Comparative in vitro antibacterial activity of compound with trimethoprim against Pasteurella multocida ATCC 6587; assay type: functional
Procedure, shortened: (§1)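 Activity is expressed relative to trimethoprim as the reference, with values above 1 meaning lower activity than the reference. Dilutions were threefold (1:3), and a difference of ± one dilution was not treated as significant.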

[3] = test system: Mycolicibacterium smegmatis; experiment: Comparative in vitro antibacterial activity of compound with trimethoprim against Mycobacterium smegmatis S 3254; assay type: functional; procedure, shortened: as §1
[4] = test system: Serratia marcescens; experiment: Comparative in vitro antibacterial activity of compound with trimethoprim against Serratia marcescens CN2398; assay type: functional; procedure, shortened: as §1
[5] = test system: Staphylococcus aureus; experiment: Comparative in vitro antibacterial activity of compound with trimethoprim against Staphylococcus aureus CN491; assay type: functional; procedure, shortened: as §1
[6] = test system: Shigella flexneri; experiment: Comparative in vitro antibacterial activity of compound with trimethoprim against Shigella flexneri CN6007; assay type: functional; procedure, shortened: as §1
[7] = test system: Klebsiella aerogenes; experiment: Comparative in vitro antibacterial activity of compound with trimethoprim against Enterobacter aerogenes 2200/86; assay type: functional; procedure, shortened: as §1
[8] = test system: Proteus vulgaris; experiment: Comparative in vitro antibacterial activity of compound with trimethoprim against Proteus vulgaris CN329; assay type: functional; procedure, shortened: as §1
[9] = test system: Streptococcus pyogenes; experiment: Comparative in vitro antibacterial activity of compound with trimethoprim against Streptococcus pyogenes CN10; assay type: functional; procedure, shortened: as §1
[10] = test system: Klebsiella pneumoniae; experiment: Comparative in vitro antibacterial activity of compound with trimethoprim against Klebsiella pneumoniae CN3632; assay type: functional; procedure, shortened: as §1
[11] = test system: Proteus mirabilis; experiment: Comparative in vitro antibacterial activity of compound with trimethoprim against Proteus mirabilis S2409; assay type: functional; procedure, shortened: as §1
[12] = test system: Streptococcus agalactiae; experiment: Comparative in vitro antibacterial activity of compound with trimethoprim against Streptococcus agalactiae CN1143; assay type: functional; procedure, shortened: as §1
[13] = test system: Escherichia coli; experiment: Comparative in vitro antibacterial activity of compound with trimethoprim against Escherichia coli CN314; assay type: functional; procedure, shortened: as §1
[14] = test system: Citrobacter freundii; experiment: Comparative in vitro antibacterial activity of compound with trimethoprim against Citrobacter freundii 2200/77; assay type: functional; procedure, shortened: as §1
[15] = test system: Enterococcus faecalis; experiment: Comparative in vitro antibacterial activity of compound with trimethoprim against Streptococcus faecalis CN478; assay type: functional; procedure, shortened: as §1
[16] = test system: Vibrio cholerae; experiment: Comparative in vitro antibacterial activity of compound with trimethoprim against Vibrio cholerae ATCC 14035; assay type: functional
Procedure, shortened: (§2)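 In vitro activity given as a ratio to trimethoprim, which is tested alongside; values above 1 mean lower activity than trimethoprim. Compounds were tested in serial 1:3 dilutions, and a difference of ±one dilution is treated as not significant.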

[17] = test system: Bordetella bronchiseptica; experiment: Comparative in vitro antibacterial activity of compound with trimethoprim against Bordetella bronchiseptica CN385; assay type: functional; procedure, shortened: as §1
[18] = test system: Salmonella typhimurium; experiment: Comparative in vitro antibacterial activity of compound with trimethoprim against Salmonella Typhimurium S 8587; assay type: functional, Salmonella enterica subsp. enterica serovar Typhimurium; conditions: Salmonella enterica; procedure, shortened: as §1
[19] = Comparative in vitro antibacterial activity of compound with trimethoprim against Salmonella typhi CN512; assay type: functional, salmonella typhosa; procedure, shortened: as §2
[20] = biological target: T1, Dihydrofolate reductase (Rattus norvegicus, UniProt Q920D2); experiment: Inhibitory activity against Dihydrofolate reductase in rat liver; assay type: tissue-based; conditions: read-out: I50
T1 sequence (Q920D2 whole entry): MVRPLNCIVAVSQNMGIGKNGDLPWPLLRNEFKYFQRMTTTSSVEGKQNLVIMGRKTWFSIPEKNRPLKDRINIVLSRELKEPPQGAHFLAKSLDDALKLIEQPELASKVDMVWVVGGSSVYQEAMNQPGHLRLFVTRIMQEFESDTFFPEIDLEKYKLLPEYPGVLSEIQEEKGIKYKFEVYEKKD

[21] = Dissociation constent of compound at 20 degree C; assay type: ADME

Compound	pKa [1]	MIC [2] [µg/mL]	MIC [3] [µg/mL]	MIC [4] [µg/mL]	MIC [5] [µg/mL]	MIC [6] [µg/mL]	MIC [7] [µg/mL]	MIC [8] [µg/mL]	MIC [9] [µg/mL]	MIC [10] [µg/mL]	MIC [11] [µg/mL]	MIC [12] [µg/mL]	MIC [13] [µg/mL]	MIC [14] [µg/mL]	MIC [15] [µg/mL]	MIC [16] [µg/mL]	MIC [17] [µg/mL]	MIC [18] [µg/mL]	MIC [19] [µg/mL]	IC50 [20] [µM]	also measured
COc1ccc2ccccc2n1	3.16																				
Cc1cc(N(C)C)nc2ccc(Cc3cnc(N)nc3N)cc12		1 (≈ 3.24 µM)	1 (≈ 3.24 µM)	3 (≈ 9.73 µM)	3 (≈ 9.73 µM)	10 (≈ 32.4 µM)	3 (≈ 9.73 µM)	3 (≈ 9.73 µM)	10 (≈ 32.4 µM)	10 (≈ 32.4 µM)	3 (≈ 9.73 µM)	10 (≈ 32.4 µM)	3 (≈ 9.73 µM)	10 (≈ 32.4 µM)	3 (≈ 9.73 µM)	1 (≈ 3.24 µM)	10 (≈ 32.4 µM)	10 (≈ 32.4 µM)	10 (≈ 32.4 µM)		
COc1cc(C)c2ccc(Cc3cnc(N)nc3N)cc2n1		10 (≈ 33.9 µM)	3 (≈ 10.2 µM)	> 100	10 (≈ 33.9 µM)	300 (≈ 1020 µM)	300 (≈ 1020 µM)	30 (≈ 102 µM)	3 (≈ 10.2 µM)	100 (≈ 339 µM)	30 (≈ 102 µM)	3 (≈ 10.2 µM)	300 (≈ 1020 µM)	100 (≈ 339 µM)	3 (≈ 10.2 µM)	3 (≈ 10.2 µM)	> 100	100 (≈ 339 µM)	1000 (≈ 3390 µM)	4.5	
CCCCCc1cc(OC)c2cc(Cc3cnc(N)nc3N)cc(OC)c2n1		10 (≈ 26.2 µM)	10 (≈ 26.2 µM)	30 (≈ 78.6 µM)	0.3 (≈ 0.786 µM)	30 (≈ 78.6 µM)	10 (≈ 26.2 µM)	100 (≈ 262 µM)	3 (≈ 7.86 µM)	30 (≈ 78.6 µM)	30 (≈ 78.6 µM)	0.3 (≈ 0.786 µM)	10 (≈ 26.2 µM)	10 (≈ 26.2 µM)	1 (≈ 2.62 µM)	3 (≈ 7.86 µM)	10 (≈ 26.2 µM)	30 (≈ 78.6 µM)	30 (≈ 78.6 µM)		
COc1cccc2cccnc12	4.99																				
Cc1cc(N2CCOCC2)nc2c(C)cc(Br)cc12	6.37																				
COc1cc(C)nc2c(OC)cc(Br)cc12	6.39																				
Cc1cc(N2CCOCC2)nc2c(C)cc(Cc3cnc(N)nc3N)cc12		10 (≈ 27.4 µM)	3 (≈ 8.23 µM)	100 (≈ 274 µM)	0.3 (≈ 0.823 µM)	30 (≈ 82.3 µM)	30 (≈ 82.3 µM)	100 (≈ 274 µM)	1 (≈ 2.74 µM)	10 (≈ 27.4 µM)	30 (≈ 82.3 µM)	0.3 (≈ 0.823 µM)	30 (≈ 82.3 µM)	10 (≈ 27.4 µM)	0.3 (≈ 0.823 µM)	3 (≈ 8.23 µM)	3 (≈ 8.23 µM)	30 (≈ 82.3 µM)	30 (≈ 82.3 µM)	410	
Cc1cc(N2CCOCC2)nc2cc(Cc3cnc(N)nc3N)ccc12		300 (≈ 856 µM)	3 (≈ 8.56 µM)	> 10	3 (≈ 8.56 µM)	1000 (≈ 2850 µM)	300 (≈ 856 µM)	> 100	10 (≈ 28.5 µM)	300 (≈ 856 µM)	> 30	30 (≈ 85.6 µM)	300 (≈ 856 µM)	100 (≈ 285 µM)	3 (≈ 8.56 µM)	10 (≈ 28.5 µM)	> 100	1000 (≈ 2850 µM)	10000 (≈ 28500 µM)	16	
COc1cc(C)nc2c(OC)cc(Cc3cnc(N)nc3N)cc12		3 (≈ 9.22 µM)	3 (≈ 9.22 µM)	3 (≈ 9.22 µM)	0.3 (≈ 0.922 µM)	3 (≈ 9.22 µM)	10 (≈ 30.7 µM)	3 (≈ 9.22 µM)	0.3 (≈ 0.922 µM)	10 (≈ 30.7 µM)	10 (≈ 30.7 µM)	1 (≈ 3.07 µM)	3 (≈ 9.22 µM)	3 (≈ 9.22 µM)	1 (≈ 3.07 µM)	1 (≈ 3.07 µM)	10 (≈ 30.7 µM)	3 (≈ 9.22 µM)	10 (≈ 30.7 µM)	49	
Cc1cc(N(C)C)nc2c(C)cc(Cc3cnc(N)nc3N)cc12		3 (≈ 9.3 µM)	3 (≈ 9.3 µM)	10 (≈ 31 µM)	1 (≈ 3.1 µM)	10 (≈ 31 µM)	10 (≈ 31 µM)	10 (≈ 31 µM)	3 (≈ 9.3 µM)	3 (≈ 9.3 µM)	10 (≈ 31 µM)	1 (≈ 3.1 µM)	10 (≈ 31 µM)	10 (≈ 31 µM)	1 (≈ 3.1 µM)	1 (≈ 3.1 µM)	30 (≈ 93 µM)	10 (≈ 31 µM)	3 (≈ 9.3 µM)	280	
COc1cc(Br)cc2c(N(C)C)cc(C)nc12	8.18																				
COc1cc(Cc2cnc(N)nc2N)cc2c(N(C)C)cc(C)nc12		100 (≈ 295 µM)	100 (≈ 295 µM)	> 300	30 (≈ 88.6 µM)	30 (≈ 88.6 µM)	300 (≈ 886 µM)	> 100	10 (≈ 29.5 µM)	> 300	> 30	30 (≈ 88.6 µM)	> 10	> 300	100 (≈ 295 µM)	10 (≈ 29.5 µM)	30 (≈ 88.6 µM)	100 (≈ 295 µM)	100 (≈ 295 µM)	70	
Cc1cc(N(C)C)nc2ccc(Br)cc12	7.34																				
Brc1ccc2ncccc2c1																					pKa [21]: 3.91
COc1cc(C)c2cc(Cc3cnc(N)nc3N)cc(C)c2n1		10 (≈ 32.3 µM)	3 (≈ 9.7 µM)	10 (≈ 32.3 µM)	1 (≈ 3.23 µM)	30 (≈ 97 µM)	30 (≈ 97 µM)	30 (≈ 97 µM)	3 (≈ 9.7 µM)	10 (≈ 32.3 µM)	10 (≈ 32.3 µM)	1 (≈ 3.23 µM)	10 (≈ 32.3 µM)	30 (≈ 97 µM)	1 (≈ 3.23 µM)	3 (≈ 9.7 µM)	100 (≈ 323 µM)	30 (≈ 97 µM)	10 (≈ 32.3 µM)	62	
COc1cc(C)c2cc(Br)cc(C)c2n1	2.96																				
Nc1ccnc2ccccc12 [QUINOLIN-4-AMINE]																					pKa [21]: 9.13
